Laboratory results taken from ChEMBL document CHEMBL3525925, “In vitro studies on the oxidative metabolism of 20(s)-ginsenoside Rh2 in human, monkey, dog, rat, and mouse liver microsomes, and human liver s9” (Drug Metab Dispos, 2012).

Tests used:
Cytochrome P450 1B1 = target: T1, Cytochrome P450 1B1 (Homo sapiens, UniProt Q16678); test: Drug metabolism in human recombinant CYP1B1 mediated oxidative metabolism at 10 uM; assay type: ADME; conditions: recombinant enzyme
T1 sequence (Q16678 whole entry): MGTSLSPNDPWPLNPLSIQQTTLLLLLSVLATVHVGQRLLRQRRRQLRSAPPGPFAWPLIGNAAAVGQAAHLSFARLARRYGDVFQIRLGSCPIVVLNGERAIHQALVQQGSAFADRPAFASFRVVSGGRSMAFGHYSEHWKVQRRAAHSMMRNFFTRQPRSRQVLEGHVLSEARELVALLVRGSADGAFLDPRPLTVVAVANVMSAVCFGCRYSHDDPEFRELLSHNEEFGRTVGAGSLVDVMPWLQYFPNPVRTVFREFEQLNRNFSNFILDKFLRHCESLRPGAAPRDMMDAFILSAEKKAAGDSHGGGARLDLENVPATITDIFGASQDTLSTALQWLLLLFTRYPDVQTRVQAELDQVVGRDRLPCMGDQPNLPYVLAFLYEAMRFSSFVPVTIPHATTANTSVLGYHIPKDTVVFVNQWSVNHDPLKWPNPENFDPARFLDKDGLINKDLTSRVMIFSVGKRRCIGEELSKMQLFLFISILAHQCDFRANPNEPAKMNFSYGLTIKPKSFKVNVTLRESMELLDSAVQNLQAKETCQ
Method in brief: (§1)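 Recombinant human P450 at 50 nM incubated with 10 µM Rh2 and 2 mM NADPH in 100 mM potassium phosphate pH 7.4, 37°C, 60 min; ice-cold acetonitrile stop; duplicates; metabolites detected by LC/ion-trap MSn.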

[1] = Oral bioavailability in beagle dog at 8 mg/kg; assay type: ADME, organism-based, Canis lupus familiaris; conditions: in vivo
[2] = Oral bioavailability in Wistar rat at 25 mg/kg; assay type: ADME, organism-based; conditions: in vivo
Liver = test: Drug uptake in rat liver at 50 mg/kg, po; assay type: ADME, organism-based; parameters: dose 50 mg/kg, route oral; conditions: in vivo, read-out: Drug uptake
Cytochrome P450 2C8 = target: T2, Cytochrome P450 2C8 (Homo sapiens, UniProt P10632); test: Drug metabolism in human recombinant CYP2C8 mediated oxidative metabolism at 10 uM; assay type: ADME; conditions: recombinant enzyme; method in brief: as §1
T2 sequence (P10632 whole entry): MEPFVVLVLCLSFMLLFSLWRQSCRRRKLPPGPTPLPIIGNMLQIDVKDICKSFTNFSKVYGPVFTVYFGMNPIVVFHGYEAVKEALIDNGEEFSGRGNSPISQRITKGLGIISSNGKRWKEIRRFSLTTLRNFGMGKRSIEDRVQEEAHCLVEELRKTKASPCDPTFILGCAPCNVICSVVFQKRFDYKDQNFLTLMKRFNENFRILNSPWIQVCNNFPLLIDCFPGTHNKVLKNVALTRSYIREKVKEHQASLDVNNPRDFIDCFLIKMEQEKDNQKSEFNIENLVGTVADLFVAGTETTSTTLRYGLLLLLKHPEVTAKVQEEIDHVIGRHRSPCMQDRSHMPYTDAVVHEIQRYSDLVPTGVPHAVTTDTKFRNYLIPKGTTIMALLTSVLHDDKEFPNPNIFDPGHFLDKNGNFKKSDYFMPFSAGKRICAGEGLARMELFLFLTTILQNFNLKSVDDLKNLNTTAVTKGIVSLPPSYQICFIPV

Liver microsome [3] = test: Drug metabolism in human liver microsomes assessed as oxidative metabolism at 10 uM in presence of 1 uM sulfaphenazole CYP2C9 inhibitor; assay type: ADME
Method in brief: (§2)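 Pooled human liver microsomes (1 mg/ml, mixed-gender, 50 donors), 10 µM Rh2, 2 mM NADPH and selective inhibitor in 100 mM potassium phosphate pH 7.4; 37°C, 60 min; ice-cold acetonitrile stop; uninhibited controls; duplicates; formation of M1-2, M1-3 and M1-4+M1-5 quantified by LC/ion-trap MSn.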

Cytochrome P450 2A6 = target: T3, Cytochrome P450 2A6 (Homo sapiens, UniProt P11509); test: Drug metabolism in human recombinant CYP2A6 mediated oxidative metabolism at 10 uM; assay type: ADME; conditions: recombinant enzyme; method in brief: as §1
T3 sequence (P11509 whole entry): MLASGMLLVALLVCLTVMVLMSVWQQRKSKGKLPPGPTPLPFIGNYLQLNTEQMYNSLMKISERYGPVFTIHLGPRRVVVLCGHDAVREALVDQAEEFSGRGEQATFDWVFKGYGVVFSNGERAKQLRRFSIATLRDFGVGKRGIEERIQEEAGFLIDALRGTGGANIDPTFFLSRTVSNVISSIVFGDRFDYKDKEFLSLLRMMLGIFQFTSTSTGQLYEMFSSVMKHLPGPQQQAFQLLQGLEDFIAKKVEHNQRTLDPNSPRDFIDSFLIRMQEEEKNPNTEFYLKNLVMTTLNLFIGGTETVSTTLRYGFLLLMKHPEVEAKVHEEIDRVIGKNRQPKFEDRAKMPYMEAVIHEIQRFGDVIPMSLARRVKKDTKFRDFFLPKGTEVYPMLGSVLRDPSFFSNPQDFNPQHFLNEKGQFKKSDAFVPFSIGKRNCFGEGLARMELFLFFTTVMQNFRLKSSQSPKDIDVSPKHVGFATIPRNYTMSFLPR

Liver microsome [4] = test: Drug metabolism in human liver microsomes assessed as oxidative metabolism at 10 uM in presence of 60 uM chlormethiazole CYP2E1 inhibitor; assay type: ADME; method in brief: as §2
[5] = Drug metabolism in cynomolgus monkey liver microsomes assessed as (2S)-2-amino-5-((2R)-1-(carboxymethylamino)-3-((6S)-2,6-dihydroxy-6-((3S,5R,8R,9R,10R,12R,13R,14R,17S)-12-hydroxy-4,4,8,10,14-pentamethyl-3-((2R,3R,4S,5S,6R)-3,4,5-trihydroxy-6-(hydroxymethyl)tetrahydro-2H-pyran-2-yloxy)hexadecahydro-1H-cyclopenta[a]phenanthren-17-yl)-2-methylheptan-3-ylthio)-1-oxopropan-2-ylamino)-5-oxopentanoic acid formation at 10 uM by LC/MS analysis in presence of 1 uM ketoconazole; assay type: ADME, Macaca fascicularis
Method in brief: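 Cynomolgus monkey liver microsomes (1 mg/ml) with 2 mM GSH, 10 µM Rh2 and 1.0 µM ketoconazole preincubated 10 min before adding 2 mM NADPH; GSH conjugate measured by LC/ion-trap MSn peak area; duplicates.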

Cytochrome P450 4A11 = target: T4, Cytochrome P450 4A11 (Homo sapiens, UniProt Q02928); test: Drug metabolism in human recombinant CYP4A11 mediated oxidative metabolism at 10 uM; assay type: ADME; conditions: recombinant enzyme; method in brief: as §1
T4 sequence (Q02928 whole entry): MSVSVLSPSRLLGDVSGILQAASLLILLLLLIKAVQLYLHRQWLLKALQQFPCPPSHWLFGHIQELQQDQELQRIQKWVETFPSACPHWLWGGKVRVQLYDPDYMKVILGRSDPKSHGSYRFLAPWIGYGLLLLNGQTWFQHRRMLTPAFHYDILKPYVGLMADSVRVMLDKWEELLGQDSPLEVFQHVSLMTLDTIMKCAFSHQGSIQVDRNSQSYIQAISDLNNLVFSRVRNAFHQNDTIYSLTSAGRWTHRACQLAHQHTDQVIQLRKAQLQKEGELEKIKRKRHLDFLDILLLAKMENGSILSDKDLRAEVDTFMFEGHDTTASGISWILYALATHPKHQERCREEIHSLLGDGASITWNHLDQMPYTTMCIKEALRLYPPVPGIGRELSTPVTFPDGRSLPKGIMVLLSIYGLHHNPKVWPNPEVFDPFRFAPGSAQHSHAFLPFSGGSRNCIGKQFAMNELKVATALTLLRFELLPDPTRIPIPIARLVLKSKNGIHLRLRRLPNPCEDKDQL

Liver microsome [6] = test: Drug metabolism in human liver microsomes assessed as oxidative metabolism at 10 uM in presence of 10 uM ketoconazole CYP3A inhibitor; assay type: ADME; method in brief: as §2
[7] = Drug excretion in rat feces at 50 mg/kg, po; assay type: ADME, organism-based; parameters: dose 50 mg/kg, route oral; conditions: faeces, read-out: Drug excretion

CC(C)=CCC[C@](C)(O)[C@H]1CC[C@]2(C)[C@@H]1[C@H](O)C[C@@H]1[C@@]3(C)CC[C@H](O[C@@H]4O[C@H](CO)[C@@H](O)[C@H](O)[C@H]4O)C(C)(C)[C@@H]3CC[C@]12C [GINSENOSIDE RH2]
Drug metabolism (Cytochrome P450 1B1): metabolite_not_detected
bioavailability [1]: 55%
bioavailability [2]: 28%
concentration (Liver): 60 µM
Drug metabolism (Cytochrome P450 2C8): metabolite_not_detected
Drug metabolism (Liver microsome [3]): metabolite_detected
Drug metabolism (Cytochrome P450 2A6): metabolite_not_detected
Drug metabolism (Liver microsome [4]): metabolite_detected
Drug metabolism [5]: metabolite_not_detected
Drug metabolism (Cytochrome P450 4A11): metabolite_not_detected
Drug metabolism (Liver microsome [6]): metabolite_not_detected
dose excreted [7]: < 10%
